Assay results taken from ChEMBL document CHEMBL4619805, “Structural Analysis of VDR Complex with ZK168281 Antagonist” (J Med Chem, 2020).
Activity calls are given as the source filed them. No cut-off for these calls is given here.

Assays:
[1] = molecular target: T1, Vitamin D3 receptor A (Danio rerio) (UniProt Q9PTN2); assay: Binding affinity to H12 region of zebrafish VDR LBD assessed as stabilization of structural elements forming LBP at 10 fold excess compound concentration by HDX-MS analysis
T1 sequence (whole entry): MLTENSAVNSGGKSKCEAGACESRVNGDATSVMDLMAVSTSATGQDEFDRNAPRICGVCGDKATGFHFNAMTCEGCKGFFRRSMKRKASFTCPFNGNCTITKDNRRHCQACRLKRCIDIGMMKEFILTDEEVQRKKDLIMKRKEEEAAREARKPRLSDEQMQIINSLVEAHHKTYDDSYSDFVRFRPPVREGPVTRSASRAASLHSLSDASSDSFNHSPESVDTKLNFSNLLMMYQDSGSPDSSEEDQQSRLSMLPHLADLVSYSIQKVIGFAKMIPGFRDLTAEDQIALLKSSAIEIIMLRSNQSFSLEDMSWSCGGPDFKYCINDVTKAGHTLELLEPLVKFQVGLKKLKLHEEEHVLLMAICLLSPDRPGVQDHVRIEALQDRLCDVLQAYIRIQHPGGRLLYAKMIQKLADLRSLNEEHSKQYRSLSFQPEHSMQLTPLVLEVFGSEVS
Procedure, shortened: (§1)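 zVDR LBD (residues 156–453, 10 µM) preincubated 30 min at room temperature with tenfold ligand excess (ethanol control). D2O exchange in 50 mM Tris pH 8.0, 50 mM NaCl, 2% glycerol, 1 mM TCEP for 60–1800 s. Quench with urea/TFA, online pepsin digest, UPLC-MS. Back-exchange corrected against fully deuterated sample; triplicates.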

[2] = molecular target: T1, Vitamin D3 receptor A (Danio rerio); assay: Binding affinity to H12 region (440 to 445 residues) of zebrafish VDR LBD assessed as stabilization of structural elements by measuring increase in protection at 10 fold excess compound concentration in presence of SRC1 NR2 coactivator peptide measured at 1 mins by HDX-MS analysis
Procedure, shortened: (§2)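 Deuterium exchange ran for 60, 180, 600 or 1800 s in D₂O buffer (50 mM Tris pH 8.0, 50 mM NaCl, 2% glycerol, 1 mM TCEP). Quench with urea/TFA, then online pepsin digestion and UPLC-MS. Uptake corrected for back exchange against a fully deuterated control. Triplicates.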

[3] = molecular target: T1, Vitamin D3 receptor A (Danio rerio); assay: Binding affinity to zebrafish VDR LBD assessed as stabilization of structural elements forming LBP at 10 fold excess compound concentration by HDX-MS analysis
Procedure, shortened: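 zVDR LBD (10 µM) incubated 30 min at room temperature with ten-fold ligand excess, ethanol as control. D₂O exchange for 60, 180, 600 or 1800 s in 50 mM Tris pH 8.0, 50 mM NaCl, 2% glycerol, 1 mM TCEP. Quench with 3 M urea/0.1% TFA, then pepsin column digestion and UPLC-MS. Back-exchange corrected using a fully deuterated sample. Triplicate reactions.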

[4] = molecular target: T1, Vitamin D3 receptor A (Danio rerio); assay: Binding affinity to H10 region (416 to 426 residues) of zebrafish VDR LBD assessed as stabilization of structural elements at 10 fold excess compound concentration in presence of SRC1 NR2 coactivator peptide measured at 3 and 10 mins by HDX-MS analysis; procedure, shortened: as §2
[5] = molecular target: T1, Vitamin D3 receptor A (Danio rerio); assay: Antagonist activity at full-length zebrafish VDR expressed in rat IEC18 cells co-expressing CYP24A1 promoter region assessed as reduction in 1,25D3-induced receptor activation at 1 to 1000 nM incubated for 24 hrs by luciferase reporter gene assay
[6] = molecular target: T1, Vitamin D3 receptor A (Danio rerio); assay: Binding affinity to H3 region (253 to 267 residues) of zebrafish VDR LBD assessed as stabilization of structural elements by measuring increase in protection at 10 fold excess compound concentration in presence of SRC1 NR2 coactivator peptide measured at 1 mins by HDX-MS analysis
Procedure, shortened: (§3)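 Deuterium exchange at pH 8.0 for 60, 180, 600 or 1800 s. Quench, pepsin digestion, UPLC-MS. Per-residue deuteration corrected to a fully deuterated control; triplicates.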

[7] = molecular target: T1, Vitamin D3 receptor A (Danio rerio); assay: Binding affinity to H3 and H7 region of zebrafish VDR LBD assessed as stabilization of structural elements by measuring increase in protection at 10 fold excess compound concentration in presence of SRC1 NR2 coactivator peptide measured at 1 mins by HDX-MS analysis; procedure, shortened: as §3
[8] = molecular target: T1, Vitamin D3 receptor A (Danio rerio); assay: Binding affinity to H5 region (290 to 297 residues) of zebrafish VDR LBD assessed as destabilization of structural elements by measuring deprotection at 10 fold excess compound concentration in presence of SRC1 NR2 coactivator peptide measured at 1 mins by HDX-MS analysis relative to 1,25D3
[9] = molecular target: T1, Vitamin D3 receptor A (Danio rerio); assay: Binding affinity to H10 to H11 region (416 to 437 residues) of zebrafish VDR LBD assessed as stabilization of structural elements by measuring increase in protection at 10 fold excess compound concentration in presence of SRC1 NR2 coactivator peptide measured at 1 mins by HDX-MS analysis; procedure, shortened: as §3
[10] = molecular target: T1, Vitamin D3 receptor A (Danio rerio); assay: Binding affinity to H1 region of zebrafish VDR LBD assessed as stabilization of structural elements forming LBP at 10 fold excess compound concentration by HDX-MS analysis; procedure, shortened: as §1
[11] = molecular target: T1, Vitamin D3 receptor A (Danio rerio); assay: Binding affinity to H6 to H7 region (322 to 344 residues) of zebrafish VDR LBD assessed as stabilization of structural elements by measuring increase in protection at 10 fold excess compound concentration in presence of SRC1 NR2 coactivator peptide measured at 1 mins by HDX-MS analysis; procedure, shortened: as §3
[12] = molecular target: T2, Vitamin D3 receptor (Homo sapiens) (UniProt P11473); assay: Antagonist activity at human VDR expressed in HEK293 EBNA cells co-expressing CYP24A1 promoter region assessed as reduction in 1,25D3-induced receptor activation at 0.1 to 1000 nM incubated for 18 hrs by luciferase reporter gene assay; type: cell-based
T2 sequence (whole entry): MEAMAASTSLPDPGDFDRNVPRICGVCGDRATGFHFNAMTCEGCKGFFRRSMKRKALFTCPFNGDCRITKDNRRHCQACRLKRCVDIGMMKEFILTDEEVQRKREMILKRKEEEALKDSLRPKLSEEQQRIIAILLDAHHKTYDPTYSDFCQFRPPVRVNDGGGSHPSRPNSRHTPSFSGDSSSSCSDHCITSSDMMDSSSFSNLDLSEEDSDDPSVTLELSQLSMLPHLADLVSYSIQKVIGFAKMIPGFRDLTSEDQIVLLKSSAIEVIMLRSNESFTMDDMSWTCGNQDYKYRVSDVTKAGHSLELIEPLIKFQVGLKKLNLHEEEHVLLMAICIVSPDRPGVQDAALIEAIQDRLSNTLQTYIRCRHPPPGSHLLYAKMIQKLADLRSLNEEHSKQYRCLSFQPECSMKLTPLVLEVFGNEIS
Procedure, shortened: (§4)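 HEK293 EBNA cells, in 5% charcoal-treated FCS for 48 h, co-transfected by jetPEI with full-length hVDR, firefly luciferase under the human CYP24A1 proximal promoter (-414 to -64), and Renilla. 6 h later, 10 nM 1,25D3 ± compound (0.1–1000 nM) added for 18 h. Lysate luciferase normalized to Renilla; triplicate, mean ± SD.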

[13] = molecular target: T1, Vitamin D3 receptor A (Danio rerio); assay: Binding affinity to H12 region of zebrafish VDR LBD assessed as stabilization of structural elements at 10 fold excess compound concentration in presence of SRC1 NR2 coactivator peptide by HDX-MS analysis; procedure, shortened: as §3
[14] = molecular target: T2, Vitamin D3 receptor (Homo sapiens); assay: Antagonist activity at human VDR expressed in HEK293 EBNA cells co-expressing CYP24A1 promoter region assessed as reduction in 1,25D3-induced receptor activation at 0.1 to 1000 nM incubated for 18 hrs by luciferase reporter gene assay relative to control; type: cell-based; set-up: scale not given: the % may be the effect or the level left; procedure, shortened: as §4
[15] = molecular target: T1, Vitamin D3 receptor A (Danio rerio); assay: Binding affinity to H2 region of zebrafish VDR LBD assessed as stabilization of structural elements forming LBP at 10 fold excess compound concentration by HDX-MS analysis; procedure, shortened: as §1

Row | Activity [1] | Activity [2] [%] | Activity [3] | Activity [4] | inhibition [5] | Activity [6] | Activity [7] [%] | Activity [8] [%] | Activity [9] | Activity [10] | Activity [11] | inhibition [12] | Activity [13] | Activity [14] [%] | Activity [15] | Structure (SMILES)
1 | inactive | 30 to 40 | Active | Active |  |  |  |  |  |  |  |  |  |  |  | C=C1/C(=C\C=C2/CCC[C@]3(C)[C@@H]([C@H](C)CCCC(C)(C)O)CC[C@@H]23)C[C@@H](O)C[C@@H]1O
2 | inactive |  |  |  | Active | Active | < 80 | > 30 | Active | Active | Active | Dose-dependent effect | inactive | < 60 | Active | C=C1/C(=C\C=C2/CCC[C@]3(C)[C@@H]([C@H](C)/C=C/[C@@H](O)C4(/C=C/C(=O)OCC)CC4)CC[C@@H]23)C[C@@H](O)C[C@@H]1O
